Experimental data from PMC4712096 (The FEBS journal, 2015).
Peptide text beside a SMILES is read from it.

Legend:
[1] = target: APOBEC3G (A3G), wild type, C-terminal His6 tag (human) (UniProt Q9HC16)
A3G = A3G (Homo sapiens, UniProt Q9HC16); assay: Inhibition of deamination activity of purified A3G; assay type: biochemical
SupT1 cells = assay: Alkaline comet assay in SupT1 cells; assay type: cell-based; conditions: no radiation; Tail DNA % and Olive Tail Moment
In short: (§1)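 Alkaline comet assay. One day after culturing, cells were pre-treated or not with peptides for 2 h, then γ-irradiated (4 Gy) or mock-irradiated. Cells were embedded in low-melting agarose. Lysis was 2 h in ice-cold 2.5 M NaCl, 100 mM EDTA, 10 mM Tris pH 10, 1% Triton X-100 and 10% DMSO. DNA was unwound 20 min at 4°C in NaOH/EDTA pH 13 and electrophoresed 45 V, 20 min. Slides were neutralised and stained with ethidium bromide. Tail DNA % and Olive tail moment were scored from random fields.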

H9 cells = assay: Alkaline comet assay in H9 cells; assay type: cell-based; conditions: no radiation; Tail DNA % and Olive Tail Moment
In short: as §1

[2] = target: APOBEC3G (A3G), wild type, C-terminal His6 tag (human, UniProt Q9HC16 1-384); assay: cell-based or functional assay
APOBEC3G (A3G), wild type, C-terminal His6 tag, sequence (Q9HC16 whole entry): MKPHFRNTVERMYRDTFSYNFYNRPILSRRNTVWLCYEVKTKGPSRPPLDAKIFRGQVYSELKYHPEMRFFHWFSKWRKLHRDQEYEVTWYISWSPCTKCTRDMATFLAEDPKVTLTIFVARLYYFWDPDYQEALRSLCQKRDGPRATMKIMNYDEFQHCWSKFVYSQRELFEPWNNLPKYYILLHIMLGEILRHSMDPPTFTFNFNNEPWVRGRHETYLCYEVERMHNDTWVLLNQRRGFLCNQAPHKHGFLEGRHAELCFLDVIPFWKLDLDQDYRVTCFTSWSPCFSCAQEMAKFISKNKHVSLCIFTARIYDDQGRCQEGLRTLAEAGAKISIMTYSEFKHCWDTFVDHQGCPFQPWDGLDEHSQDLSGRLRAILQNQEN

APOBEC3G (A3G), wild type, C-terminal His6 tag (human), sequence (Q9HC16 whole entry): as above
A3G, sequence (Q9HC16 whole entry): as above

Molecule | IC50 of inhibition of ssDNA deamination by purified A3G [1] [µM] | IC50 (A3G) [µM] | further results
Vif26-39 (peptide) | 80 | – | –
CSCC[C@H](NC(=O)[C@H](C)NC(=O)[C@H](C)NC(=O)[C@H](C)NC(=O)[C@@H](N)C(C)C)C(=O)N[C@@H](Cc1ccc(O)cc1)C(=O)N[C@H](C(=O)N[C@@H](CO)C(=O)NCC(=O)N[C@@H](CCCCN)C(=O)N[C@@H](C)C(=O)N[C@@H](CCCNC(=N)N)C(=O)NCC(=O)N[C@@H](Cc1c[nH]c2ccccc12)C(=O)N[C@@H](Cc1ccccc1)C(=O)O)C(C)C [Vif 25-39 (26AAA28)] (H-VAAAMYVSGKARGWF-OH) | – | 10 | –
CSCC[C@H](NC(=O)[C@H](Cc1c[nH]cn1)NC(=O)[C@H](Cc1c[nH]cn1)NC(=O)[C@H](CCCCN)NC(=O)[C@@H](N)C(C)C)C(=O)N[C@@H](Cc1ccc(O)cc1)C(=O)N[C@H](C(=O)N[C@@H](CO)C(=O)NCC(=O)N[C@@H](CCCCN)C(=O)N[C@@H](C)C(=O)N[C@@H](CCCNC(=N)N)C(=O)NCC(=O)N[C@@H](Cc1c[nH]c2ccccc12)C(=O)N[C@@H](Cc1ccccc1)C(=O)O)C(C)C [Vif25-39] | – | 0.6 | DNA damage in non-irradiated SupT1 cells (comet assay) (SupT1 cells): did not induce any damage; DNA damage in non-irradiated H9 cells (comet assay) (H9 cells): did not induce any damage
CC(C)C[C@H](NC(=O)[C@H](Cc1ccc(O)cc1)NC(=O)[C@@H](NC(=O)[C@H](CCC(=O)O)NC(=O)[C@H](Cc1cnc[nH]1)NC(=O)[C@H](CCCNC(=N)N)NC(=O)CNC(=O)[C@H](CCCNC(=N)N)NC(=O)[C@@H](NC(=O)[C@@H](N)Cc1c[nH]c2ccccc12)C(C)C)[C@@H](C)O)C(=O)N[C@@H](CS)C(=O)N[C@@H](Cc1ccc(O)cc1)C(=O)N[C@@H](CCC(=O)O)C(=O)N[C@H](C(=O)N[C@@H](CCC(=O)O)C(=O)O)C(C)C [Peptide A3G211-225] (H-WVRGRHETYLCYEVE-OH) | – | 10 | –
Vif25-36 (peptide) | 50 | – | –
CC(C)C[C@H](NC(=O)[C@@H](N)CCCNC(=N)N)C(=O)N[C@@H](Cc1ccc(O)cc1)C(=O)N[C@@H](Cc1ccc(O)cc1)C(=O)N[C@@H](Cc1ccccc1)C(=O)N[C@@H](Cc1c[nH]c2ccccc12)C(=O)N[C@@H](CC(=O)O)C(=O)O [Peptide A3F305-311] (H-RLYYFWD-OH) | – | 1 | DNA damage in non-irradiated SupT1 cells (comet assay) (SupT1 cells): did not induce breaks; DNA damage in non-irradiated H9 cells (comet assay) (H9 cells): did not induce breaks
Vif105-119 (peptide) | 0.1 | – | –
CC(C)C[C@H](NC(=O)[C@H](CCCNC(=N)N)NC(=O)[C@H](C)N)C(=O)N[C@@H](Cc1ccc(O)cc1)C(=O)N[C@@H](Cc1ccc(O)cc1)C(=O)N[C@@H](Cc1ccccc1)C(=O)N[C@@H](Cc1c[nH]c2ccccc12)C(=O)N[C@@H](CC(=O)O)C(=O)N[C@H](C(=O)O)[C@@H](C)O [Peptide A3F304-312] (H-ARLYYFWDT-OH) | – | 8 | DNA damage in non-irradiated SupT1 cells (comet assay) (SupT1 cells): did not induce breaks; DNA damage in non-irradiated H9 cells (comet assay) (H9 cells): did not induce breaks
CSCC[C@H](NC(=O)[C@H](C)NC(=O)[C@H](C)NC(=O)[C@H](CCCCN)NC(=O)[C@@H](N)C(C)C)C(=O)N[C@@H](Cc1ccc(O)cc1)C(=O)N[C@H](C(=O)N[C@@H](CO)C(=O)NCC(=O)N[C@@H](CCCCN)C(=O)N[C@@H](C)C(=O)N[C@@H](CCCNC(=N)N)C(=O)NCC(=O)N[C@@H](Cc1c[nH]c2ccccc12)C(=O)N[C@@H](Cc1ccccc1)C(=O)O)C(C)C [Vif 25-39 (27AA28)] (H-VKAAMYVSGKARGWF-OH) | – | 4.5 | –
Vif 25-39 (26A) (peptide) | 8 | – | –
CSCC[C@H](NC(=O)[C@H](Cc1c[nH]cn1)NC(=O)[C@H](Cc1c[nH]cn1)NC(=O)[C@H](CCCCN)NC(=O)[C@@H](N)C(C)C)C(=O)N[C@@H](Cc1ccc(O)cc1)C(=O)N[C@H](C(=O)N[C@@H](CO)C(=O)NCC(=O)N[C@@H](CCCCN)C(=O)N[C@@H](C)C(=O)N[C@@H](CCCNC(=N)N)C(=O)O)C(C)C [Vif25-36] | – | 50 | –
Vif25-39 (peptide) | 0.6 | – | –
CSCC[C@H](NC(=O)[C@H](Cc1c[nH]cn1)NC(=O)[C@H](Cc1c[nH]cn1)NC(=O)[C@H](C)NC(=O)[C@@H](N)C(C)C)C(=O)N[C@@H](Cc1ccc(O)cc1)C(=O)N[C@H](C(=O)N[C@@H](CO)C(=O)NCC(=O)N[C@@H](CCCCN)C(=O)N[C@@H](C)C(=O)N[C@@H](CCCNC(=N)N)C(=O)NCC(=O)N[C@@H](Cc1c[nH]c2ccccc12)C(=O)N[C@@H](Cc1ccccc1)C(=O)O)C(C)C [Vif 25-39 (26A)] | – | 8 | –
CSCC[C@H](NC(=O)[C@@H](N)CCCNC(=N)N)C(=O)N[C@@H](Cc1c[nH]cn1)C(=O)N[C@@H](CC(N)=O)C(=O)N[C@@H](CC(=O)O)C(=O)N[C@H](C(=O)N[C@@H](Cc1c[nH]c2ccccc12)C(=O)N[C@H](C(=O)N[C@@H](CC(C)C)C(=O)N[C@@H](CC(C)C)C(=O)N[C@@H](CC(N)=O)C(=O)N[C@@H](CCC(N)=O)C(=O)N[C@@H](CCCNC(=N)N)C(=O)N[C@@H](CCCNC(=N)N)C(=O)NCC(=O)O)C(C)C)[C@@H](C)O [Peptide A3G226-240] (H-RMHNDTWVLLNQRRG-OH) | – | 60 | –
Vif 25-39 (26AAA28) (peptide) | 10 | – | –
Vif 25-39 (27AA28) (peptide) | 4.5 | – | –
CC[C@H](C)[C@H](N)C(=O)N[C@@H](Cc1c[nH]cn1)C(=O)N[C@@H](CC(C)C)C(=O)N[C@@H](Cc1ccc(O)cc1)C(=O)N[C@@H](Cc1ccc(O)cc1)C(=O)N[C@@H](Cc1ccccc1)C(=O)N[C@@H](CC(=O)O)C(=O)N[C@@H](CS)C(=O)N[C@@H](Cc1ccccc1)C(=O)O [Vif107-115] (H-IHLYYFDCF-OH) | – | – | DNA damage in non-irradiated SupT1 cells (comet assay) (SupT1 cells): did not induce any damage; Ki (A3G): ~1.71 µM; DNA damage in non-irradiated H9 cells (comet assay) (H9 cells): did not induce any damage
ARLYYFWDT [A3F304-312] | 8 | – | –
RLYYFWD [A3F305-311] | 1 | – | –
RMHNDTWVLLNQRRG [A3G226-240] | 60 | – | –
IHLYYFDCF [Vif107-115] | – | – | IC50 of inhibition of ssDNA deamination by purified A3G [2]: 0.1 µM
WVRGRHETYLCYEVE [A3G211-225] | 10 | – | –
